Like-named read-outs stand apart in the source and are kept apart here.
Key:
TSPO [1] = type: in vivo, human
Outline: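 Eight healthy volunteers (2 women, 6 men; 32±11 y), each scanned once with each aryloxyanilide radioligand (18F: 170±26 MBq; 11C: 567±84 MBq; i.v. bolus). Dynamic PET on GE Advance. Radial arterial plasma parent separated by radio-HPLC gave the input function. VT fitted from the first 120 min, then divided by per-scan fP. Ten regions; mean ± SD; repeated-measures ANOVA.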

plasma free fraction = type: in vitro ADME, human; conditions: eight subjects
[2] = kinetics of radioligand in plasma and brain after bolus intravenous injection; type: in vivo, human
TSPO [3] = experiment: in vivo affinity ratio from slope of regression of regional VT/fP; set-up: species or system human; conditions: VT/fP values in ten brain regions
TSPO [4] = conditions: monkey brain; cited from earlier work
[5] = radiation exposure; cited from earlier work
TSPO [6] = type: binding, human; conditions: membranes of white blood cells
[7] = octanol/phosphate buffer, pH 7.4; cited from earlier work
TSPO [8] = conditions: human brain tissue; cited from earlier work
TSPO [9] = experiment: in vitro affinity for TSPO in human brain tissue; type: binding; conditions: PBR06 relative to PBR28
[10] = mean of ten brain regions, eight subjects, 120 min data

Compound: COc1ccc(OC)c(CN(C(=O)C[18F])c2ccccc2Oc2ccccc2)c1 [^18F-PBR06]
- VT (TSPO [1]; Anterior cingulate): 2.05±0.42 ml × cm^−3
- VT/fP (TSPO [1]; Anterior cingulate): 97.7±21.5 ml × cm^−3
- VT (TSPO [1]; Caudate): 1.72±0.28 ml × cm^−3
- VT/fP (TSPO [1]; Caudate): 83.2±20.3 ml × cm^−3
- VT (TSPO [1]; Cerebellum): 2.26±0.61 ml × cm^−3
- VT/fP (TSPO [1]; Cerebellum): 108.0±33.4 ml × cm^−3
- VT (TSPO [1]; Frontal cortex): 2.10±0.40 ml × cm^−3
- VT/fP (TSPO [1]; Frontal cortex): 100.3±22.6 ml × cm^−3
- VT (TSPO [1]; Medial temporal cortex): 2.05±0.46 ml × cm^−3
- VT/fP (TSPO [1]; Medial temporal cortex): 97.7±22.8 ml × cm^−3
- VT (TSPO [1]; Occipital cortex): 2.17±0.40 ml × cm^−3
- VT/fP (TSPO [1]; Occipital cortex): 104.0±24.3 ml × cm^−3
- VT (TSPO [1]; Parietal cortex): 2.10±0.39 ml × cm^−3
- VT/fP (TSPO [1]; Parietal cortex): 100.3±20.4 ml × cm^−3
- VT (TSPO [1]; Putamen): 1.98±0.36 ml × cm^−3
- VT/fP (TSPO [1]; Putamen): 94.8±21.2 ml × cm^−3
- VT (TSPO [1]; Temporal cortex): 2.24±0.43 ml × cm^−3
- VT/fP (TSPO [1]; Temporal cortex): 107.4±27.7 ml × cm^−3
- VT (TSPO [1]; Thalamus): 2.37±0.44 ml × cm^−3
- VT/fP (TSPO [1]; Thalamus): 113.6±25.7 ml × cm^−3
- VT (TSPO [1]; [10]): 2.1±0.4 ml × cm^−3
- VT/fP (TSPO [1]; [10]): 100.7±24.0 ml × cm^−3
- plasma free fraction (fP) (plasma free fraction): 2.2±0.6%
- time of peak brain uptake of radioactivity ([2]; human brain, after injection): ≤ 5 min
- time of peak plasma concentration of total parent radioligand ([2]; human plasma, after injection): ≤ 2 min
- peak concentration of brain uptake ([2]; mean of ten regions in eight subjects): 1.2 SUV
- peak concentration of brain uptake, range ([2]; range, ten regions in eight subjects): 1.0–1.6 SUV
- 95% confidence interval of slope (in vivo affinity ratio) (TSPO [3]): 0.89–1.84
- specific binding as part of total uptake (TSPO [4]): greater than 90%
- effective dose [5]: 18.5 µSv/MBq

Compound: COc1ccccc1CN(C(C)=O)c1cnccc1Oc1ccccc1 [PBR28]
- fold lower affinity in non-binders than in the majority (90%) of the population (TSPO [6]): about 50 fold
- log D [7]: 3.0
- Ki (TSPO [8]): 2.5 nM

Compound: COc1ccc(OC)c(CN(C(=O)CF)c2ccccc2Oc2ccccc2)c1 [PBR06]
- fold higher in vitro affinity than PBR28 (TSPO [9]): 2.5 fold
- Ki (TSPO [8]): 1 nM
